The text below walks through data of ChEMBL document CHEMBL2311478, “Macrolactonolides: a novel class of anti-inflammatory compounds” (Bioorg Med Chem, 2013).

The structures appear in SMILES notation. Values after ≈ are worked out from the molar mass of the structure shown. Active and inactive are the calls of the source. The rule behind the calls is not given here.

In one data set the target is T1, Glucocorticoid receptor (Homo sapiens, UniProt P04150).
T1 sequence (P04150 whole entry): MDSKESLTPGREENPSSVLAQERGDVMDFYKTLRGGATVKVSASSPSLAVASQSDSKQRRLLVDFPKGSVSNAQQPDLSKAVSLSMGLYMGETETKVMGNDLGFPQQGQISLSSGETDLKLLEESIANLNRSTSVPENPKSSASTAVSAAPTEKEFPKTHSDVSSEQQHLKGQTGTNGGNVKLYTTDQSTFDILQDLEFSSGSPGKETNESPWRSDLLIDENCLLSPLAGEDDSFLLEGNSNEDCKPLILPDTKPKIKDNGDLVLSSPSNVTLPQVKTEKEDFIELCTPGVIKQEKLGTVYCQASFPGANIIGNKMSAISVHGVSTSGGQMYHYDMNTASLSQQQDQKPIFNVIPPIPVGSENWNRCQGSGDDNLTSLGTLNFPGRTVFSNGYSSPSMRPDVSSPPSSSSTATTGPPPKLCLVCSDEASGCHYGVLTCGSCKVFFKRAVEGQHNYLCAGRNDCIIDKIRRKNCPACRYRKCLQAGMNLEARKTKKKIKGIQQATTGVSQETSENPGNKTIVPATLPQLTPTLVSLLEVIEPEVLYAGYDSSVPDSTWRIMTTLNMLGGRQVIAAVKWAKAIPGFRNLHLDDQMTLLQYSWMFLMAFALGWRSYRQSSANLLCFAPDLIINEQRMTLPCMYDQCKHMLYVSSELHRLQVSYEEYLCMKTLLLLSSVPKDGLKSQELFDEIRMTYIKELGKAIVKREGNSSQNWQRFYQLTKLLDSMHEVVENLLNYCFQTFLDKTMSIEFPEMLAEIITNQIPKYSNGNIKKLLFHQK
The experiment in a line: Binding affinity to glucocorticoid receptor (unknown origin) by fluorescence polarization competitive binding assay.

For data set [1], the system named is PBMC. The data set is described as follows: Antiinflammatory activity in human PBMC assessed as inhibition of anti-CD3-induced IL-12p70 production after 48 hrs. In kind it is functional, cell-based. The gist of the method:
(§1)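 Thawed cryopreserved human PBMCs were preincubated 1 h at 37 °C, 5% CO2, then exposed to test compound for 1 h before LPS, anti-CD3 or PHA stimulation. Supernatants were collected at 6, 24 or 48 h according to each cytokine's peak, and cytokines quantified by Luminex multiplex bead assay. 10-point titration starting at 20 µM, in duplicate, with constant DMSO. Parallel Alamar Blue cytotoxicity check under 48 h PHA.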

Another data set has as its system Streptococcus pyogenes. The data set is described as follows: Antibacterial activity against efflux mediated macrolide-resistant Streptococcus pyogenes Finland 2 by broth microdilution method. In kind it is functional. The gist of the method: (§2)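 MICs by CLSI broth microdilution with double dilutions, except that Streptococcus medium used 5% horse serum in place of lysed blood. Bacteria were pre-grown on Columbia agar with 5% sheep blood (streptococci) or Mueller–Hinton agar (staphylococci).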

The subject of data set [2] is PBMC. The data set is described as follows: Antiinflammatory activity in human PBMC assessed as inhibition of PHA-induced IL-5 production after 48 hrs. In kind it is functional, cell-based. In a few lines: as §1
A short description of data set [3]: Half life in Balb/c mouse plasma at 2 mg/kg, administered intranasally. In kind it is ADME, organism-based. Set-up: dose 2 mg/kg. The note with it: inhaled or intranasal. In a few lines:
(§3)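 Male Balb/c mice (21–25 g) dosed intranasally with freshly prepared formulation in 1% DMSO plus 0.125% CMC. Terminal bleeding and lung collection from 5 min to 72 h. K2EDTA blood taken as blood aliquots or spun for plasma. Lung homogenised 1:5 in water. Samples were protein-precipitated with acetonitrile/methanol (2:1) plus roxithromycin internal standard and quantified by LC–MS/MS. LLOQ 0.5 ng/mL (blood/plasma) and 2.5 ng/mL (lung).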

Data set [4] concerns PBMC. The data set is described as follows: Antiinflammatory activity in human PBMC assessed as inhibition of anti-CD3-induced TNFalpha production after 48 hrs. In kind it is functional, cell-based. In a few lines: as §1
The nature of data set [5]: Drug uptake in mouse J774A1 cells assessed as compound retention at 10 uM after 3 hrs by LC-MS/MS method. The format is ADME, cell-based. The note with it: j774.a1, 3 h. The gist of the method:
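J774A.1 cells were loaded with 10 µM compound for 3 h in DMEM/25 mM Hepes, then incubated 3 h in fresh medium. Cells were washed, lysed in 0.5% Triton X-100 and analysed by LC–MS/MS. Retention is the percentage of the initially accumulated amount remaining. Triplicates, mean ± SD from one representative experiment.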

For data set [6], the system named is PBMC. The data set is described as follows: Antiinflammatory activity in human PBMC assessed as inhibition of LPS-induced TNFalpha production after 6 hrs. The format is functional, cell-based. In a few lines: as §1
Data set [7] in a line: AUC (0 to infinity) in Balb/c mouse lung at 2 mg/kg, administered intranasally. In kind it is ADME, organism-based. Set-up: time infinity, route nasal, dose 2 mg/kg. The note with it: inhaled or intranasal. The gist of the method:
as §3

Data set [8] has as its system Rattus norvegicus. The data set is described as follows: Antiinflammatory activity against ovalbumin-induced airway allergic Brown-Norway rat model assessed as decrease of macrophages in bronchoalveolar lavage fluid at 32 mg/kg administered intranasally as dry powder measured on day 29 after ovalbumin challenge. The note with it: Lung. Also noted: dose 32 mg/kg. In kind it is functional, organism-based. The gist of the method:
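Brown-Norway rats sensitised by OVA injection on day 1, boosted on days 14 and 20. Treatment with 32 mg/kg or air control on day 27, followed 1 h later by 60 min OVA inhalation challenge. BAL cells differentiated about 48 h post-challenge (day 29). Comparison was against a sensitised, challenged, untreated group. Mean + SD, n = 10, Dunnett test.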

For a further data set, the system named is Haemophilus influenzae. The experiment in a line: Antibacterial activity against Haemophilus influenzae ATTC 49247 by broth microdilution method. In kind it is functional. The gist of the method:
(§4)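 CLSI broth microdilution with double dilutions in 96-well plates. For streptococci, 5% horse serum replaced lysed blood in the medium. Inocula were grown on Columbia agar with 5% sheep blood for streptococci, Mueller–Hinton chocolate agar for H. influenzae, and Mueller–Hinton agar for staphylococci. Read-out is MIC in mg/L.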

Data set [9] has as its system PBMC. The experiment in a line: Antiinflammatory activity in human PBMC assessed as inhibition of anti-CD3-induced IL-1beta production after 48 hrs. The format is functional, cell-based. In a few lines: as §1
The test system of data set [10] is Streptococcus pneumoniae. The experiment in a line: Antibacterial activity against constitutive-resistant to macrolide, licosamide and streptogramin Streptococcus pneumoniae 58 Spain by broth microdilution method. In kind it is functional. In a few lines:
as §2

Data set [11] in a line: Tmax in Balb/c mouse plasma at 2 mg/kg, administered intranasally. The format is ADME, organism-based. Also noted: dose 2 mg/kg. The note with it: inhaled or intranasal. The gist of the method:
as §3

The subject of data set [12] is Rattus norvegicus. The data set is described as follows: Antiinflammatory activity against ovalbumin-induced airway allergic Brown-Norway rat model assessed as decrease of eosinophil peroxidase activity in bronchoalveolar lavage fluid at 11 mg/kg administered intranasally as dry powder measured on day 29 after ovalbumin challenge. In kind it is functional, Lung. Set-up: scale not given: the % may be the effect or the level left.

In data set [13] the test system is PBMC. The experiment in a line: Antiinflammatory activity in human PBMC assessed as inhibition of PHA-induced IL-10 production after 48 hrs. The format is functional, cell-based. In a few lines:
as §1

A short description of data set [14]: Drug uptake in mouse J774A1 cells at 10 uM after 3 hrs by LC-MS/MS method. The note with it: j774.a1, 3 h. The format is ADME, cell-based. The gist of the method:
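Uptake in J774A.1 macrophages seeded two days before at 2 × 10^5 cells/well. Cells were exposed to 10 µM compound for 3 h in DMEM/25 mM Hepes without supplements, washed with ice-cold PBS and lysed in 0.5% Triton X-100. Lysate was measured by LC–MS/MS, using a cell volume of 1.68 µL per 10^6 cells. Result is the I/E ratio, with E taken as 10 µM.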

Data set [15] relates to Streptococcus pneumoniae. The data set is described as follows: Antibacterial activity against inducible-resistant to macrolide, licosamide and streptogramin Streptococcus pneumoniae 134 GR-M by broth microdilution method. In kind it is functional. In a few lines:
as §2

Another data set concerns Moraxella catarrhalis. The data set is described as follows: Antibacterial activity against Moraxella catarrhalis ATCC 23246 by broth microdilution method. In kind it is functional. In a few lines: as §4
Data set [16] relates to PBMC. The data set is described as follows: Antiinflammatory activity in human PBMC assessed as inhibition of PHA-induced IL-6 production after 6 hrs. The format is functional, cell-based. In a few lines:
as §1

In data set [17] the test system is PBMC. The experiment in a line: Antiinflammatory activity in human PBMC assessed as inhibition of LPS-induced IL-8 production after 6 hrs. The format is functional, cell-based. The gist of the method:
as §1

Turning to `CC[C@H]1OC(=O)[C@H](C)[C@@H](O[C@H]2C[C@@](C)(OC)[C@@H](O)[C@H](C)O2)[C@H](C)[C@@H](O[C@@H]2O[C@H](C)C[C@H](N(C)C)[C@H]2O)[C@](C)(O)C[C@@H](C)CN(CCCNC(=O)[C@H]2[C@H](C)C[C@H]3[C@@H]4CCC5=CC(=O)C=C[C@]5(C)[C@@]4(F)[C@@H](O)C[C@@]32C)[C@H](C)[C@@H](O)[C@]1(C)O`, the EC50 on Glucocorticoid receptor is 4.16 µM; in the data set with PBMC [1], 17 nM; in the data set with PBMC [2] it was 606 nM; in the data set with PBMC [4], 37 nM; in the data set on PBMC [6], 3000 nM; in the data set on PBMC [9], 30 nM. Further, the values for the EC50 with PBMC [13], with PBMC [16] and in the data set on PBMC [17] were 5.12 µM, 4.03 µM and 9 µM, respectively. Also, the MIC against Streptococcus pyogenes is 32 µg/mL (≈ 28.2 µM); in the data set on Haemophilus influenzae, 64 µg/mL (≈ 56.3 µM); against Streptococcus pneumoniae [10], 64 µg/mL (≈ 56.3 µM); with Streptococcus pneumoniae [15] it was over 64 µg/mL; against Moraxella catarrhalis, 8 µg/mL (≈ 7.04 µM). In data set [3], this compound gave a half-life of 54 min. Also, the Drug uptake result in data set [5] and in data set [14] was “Active” each time. Besides, the AUC(0-inf) in [7] amounted to 9680 ng·h/mL. Besides, the result in the data set on Rattus norvegicus [8] was Active. The Tmax in [11] was determined as 15 min. Besides, the Activity with Rattus norvegicus [12] worked out at 12%.
